Reference: the RNAGym collection of RNA variant scans (doi:10.1126/science.aae0568)
Fewer inactive variants are shown than the library holds.

B1: tRNA (parent)
chain: GUUCCGUUGGCGUAAUGGUAACGCGUCUCCCUCCUAAGGAGAAGACUGCGGGUUCGAGUCCCGUACGGAACG

Variants of: B1
Experiment: yeast fitness relative to wild type (ratio to wild type); higher = fitter; tRNA-Arg(CCU), competitive growth, 37 C, YPD
How it was run: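 Changes in genotype frequencies gave Darwinian fitness relative to wild type. Frequencies were read by 100-nucleotide paired-end sequencing of gene amplicons before and after pooled Saccharomyces cerevisiae strains, carrying tRNA-Arg(CCU) gene variants at the native locus, were competed in YPD at 37°C for 24 hours in six replicates. A genotype was kept only with ≥ 100 starting reads, and estimates < 0.5 were set to 0.5.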

| Variant | yeast fitness |
| --- | --- |
| U3A C24U A40U G48A | ≤ 0.5 |
| C5A C24U A43C G58A | ≤ 0.5 |
| A20U A21U C31G C55A G68U | ≤ 0.5 |
| C5G C27U C29G | ≤ 0.5 |
| G17A A42C | 0.645 |
| U13C U16G A65G | 0.572 |
| G48A C60G A70C | ≤ 0.5 |
| U3C C31U C66U | 0.898 |
| U3C C31U G52C | 0.591 |
| U7A A20G C61A | 0.616 |
| C4A G17C G23C U53A | ≤ 0.5 |
| A37C C62G A69C | ≤ 0.5 |
| A21U A43C A45U C49G C61U | 0.56 |
| C29G A40G G63A | ≤ 0.5 |
| C34A A40G U47A C66G A69C A70C | 0.693 |
| U2C C24G A37G G58A G67A | ≤ 0.5 |
| G17C C34A U59C | 0.542 |
| G18U | 0.844 |
| C24U C30U C31G A57G | 0.576 |
| C4G G9C C33G C61U A70G | ≤ 0.5 |
| A20U C22A U32G | ≤ 0.5 |
| C55U U59A A70U | 0.524 |
| G9C C27G | 0.581 |
| C5U U8C A43U | 0.703 |

| Variant | yeast fitness |
| --- | --- |
| G9C G23A C33G | ≤ 0.5 |
| C4U A40C A70G | ≤ 0.5 |
| C24G C31G C33U C46G U54G G67U | 0.645 |
| C29G U32A C33U | ≤ 0.5 |
| U3C A37C G38A G52A G63A | ≤ 0.5 |
| G38A C55U A57G | ≤ 0.5 |
| C11A C33A A36C | 0.506 |
| U3G C22A C24U U35G A45U G56A | ≤ 0.5 |
| U19C A36C G41C C66A | ≤ 0.5 |
| C11U A21C | 0.714 |
| C34G A45C A57C | 0.514 |
| U28C G56A | 0.933 |
| G6A A20C C55U | 0.568 |
| U2G A15C C49U | 0.563 |
| A36C A43U U47A U54A | ≤ 0.5 |
| C27A G44C G51A | ≤ 0.5 |
| C55G C66U A69C | ≤ 0.5 |
| G41A C60G A70G | 0.542 |
| C4G G12U A14C C49U A65U | ≤ 0.5 |
| A15U G23C C29U G50A | 0.616 |
| U2A C11G A21G A37G | ≤ 0.5 |
| A21G U54C | 0.937 |
| C5U C66G G68C | 0.541 |
| G17C C24G C30U G50C | ≤ 0.5 |

| Variant | yeast fitness |
| --- | --- |
| G9A U54C C61G | 0.565 |
| A45U C60U | 0.737 |
| U32G C33A | 0.601 |
| C11G C60U C62G A70G | ≤ 0.5 |
| C5U A42G U47A | 0.619 |
| C24U A42U | 0.875 |
| C27G U28C A45C G48A C55A | 0.601 |
| C4G U28C G56U U59A | 0.606 |
| G9A G12U A14U U32G U53A | ≤ 0.5 |
| A15U G25A C46U G56A | 1.04 |
| U3C A21G C46G G50A | ≤ 0.5 |
| C5U U7C G38A A45G G48A G67A | ≤ 0.5 |
| G17C G25A C49A | ≤ 0.5 |
| U7C G17A C22U | 0.651 |
| C5G C27U C61G | ≤ 0.5 |
| C5U C22U C24A G56C U59G | ≤ 0.5 |
| U3G U53C C66U A69U | 0.548 |
| C11U C29A U54A A70C | ≤ 0.5 |
| U7A C30U | 0.614 |
| U35C G56A | 0.735 |
| A14U A69G | 0.608 |
| U8G U13A A43G U53A | 0.58 |
| G6A A14U C30U A69U | ≤ 0.5 |
| C4G C5G | 0.697 |

| Variant | yeast fitness |
| --- | --- |
| A36G A65C | 0.9 |
| C5A G10C U26C G39C C61U | ≤ 0.5 |
| G39A G52C C55G C60A | ≤ 0.5 |
| A21C A42G U54G | 0.555 |
| U47A C55G C61U | 0.522 |
| C46U G51C | 0.571 |
| U13A G23A | 0.659 |
| U7G A43C G58C | 0.648 |
| U2C G38A C55A | ≤ 0.5 |
| C49G G56A | 0.838 |
| C55A A57G | 0.671 |
| A36C U59A | 0.569 |
| G6C G38C G68A A70U | ≤ 0.5 |
| C4A C22U U59A | ≤ 0.5 |
| C4A C30U U54A | ≤ 0.5 |
| G12C A15G C34A G63C A70C | 0.641 |
| C27A G44C U59A | ≤ 0.5 |
| C5U U35C A43U A70G | ≤ 0.5 |
| G41C U54G | ≤ 0.5 |
| G23U A37U | ≤ 0.5 |
| G68U A69G | 0.998 |
| C4G A21C C30A G51A | 0.747 |
| A14G C22U | 0.783 |
| C4G A20U | 0.659 |

| Variant | yeast fitness |
| --- | --- |
| U16C C29G C49U C60G | ≤ 0.5 |
| U19C C55U | 0.807 |
| C5U G17C A43C C49G | ≤ 0.5 |
| A15G C24G C29U C34G U35C C46G | 0.618 |
| G38C A69U | 0.788 |
| C55U C61A A65G | ≤ 0.5 |
| U16A A43G A69G A70G | ≤ 0.5 |
| U2A A20G | 0.838 |
| C34A A43C | 0.645 |
| G18C G56C C62U | ≤ 0.5 |
| U13C A40U A69U | 0.793 |
| A36G G50C | 0.723 |
| C22A C46G A70C | 0.57 |
| G12C G67U | 0.767 |
| U13A C60U | 0.699 |
| G10C G48A U54A | ≤ 0.5 |
| U53A C55A | 0.756 |
| G6A A20C C27U | 0.663 |
| C11G G50A C66G | ≤ 0.5 |
| U19A | 1 |
| C11U A14G C27G C31U | 0.618 |
| G17A C29A G67C A69U | ≤ 0.5 |
| A14G C46G A69U | 0.861 |
| G25C C31A A43U U54A | ≤ 0.5 |

| Variant | yeast fitness |
| --- | --- |
| C11U C29A U35C | ≤ 0.5 |
| C5G G56A U59G | ≤ 0.5 |
| A21U C31A G39C C61A | 0.579 |
| U3G U8C C62A | ≤ 0.5 |
| G10A G25A A40C C55G C61A | ≤ 0.5 |
| C4U U16G U47G | 0.602 |
| G51C A70U | 0.662 |
| U3C G6A C30U G39A A45G C46U C49G | ≤ 0.5 |
| C24A C29G A69G | ≤ 0.5 |
| A45U C62G C66G | ≤ 0.5 |
| C5U A14U G48A C66U | ≤ 0.5 |
| C5G G9A C11U A21U C22U A57C C60G | 0.535 |
| G17C G25C A37G | ≤ 0.5 |
| C33U A40C A45C C60G A65C | ≤ 0.5 |
| C4G A40G G48A G56C | ≤ 0.5 |
| C4A G12A U16A G51A U54A | 0.542 |
| C29G C30G U32C A36U | 0.524 |
| U8A C30G C46A G63A G67A | ≤ 0.5 |
| U26A U32C A57C G67A A69U | ≤ 0.5 |
| C5U C34A U53A A57U A65U | ≤ 0.5 |
| A40C G50C | 0.644 |
| G12A U28G C30U A36C | ≤ 0.5 |
| G17C G18C C22A G41C A42U U64C | ≤ 0.5 |
| U16C C62U C66U | 0.722 |

| Variant | yeast fitness |
| --- | --- |
| C4U G6C C30G C60U | 0.546 |
| G6A C22U C34G G56C | 0.693 |
| U8C C11G A69U | ≤ 0.5 |
| C4U A57U U59C | 0.54 |
| C27A A43C | 0.939 |
| A15C G18A U35C | ≤ 0.5 |
| C27U U28G A40C C46A C49U | 0.995 |
| U16A A21U C46U C61G | ≤ 0.5 |
| G9A A14U C29G C34A C62U | ≤ 0.5 |
| A42C C55A U59C | 0.661 |
| C4A G23A C24G | ≤ 0.5 |
| G9A A57U | 0.672 |
| G10C C29A A37G U64C | ≤ 0.5 |
| U7G C11U G12C C33U U64A G68C | ≤ 0.5 |
| C31G C34G | 0.629 |
| U16A A21C G44A U59A | 0.847 |
| C4U U19C A40U | 0.674 |
| A20C C46A G68A | 0.875 |
| U19G C22U C31U A40U C55G A65C | ≤ 0.5 |
| C11U A42U G67C | 0.536 |
| U3A A40C | 0.635 |
| A20C A36U A45U U53A | ≤ 0.5 |
| C4G C27U C49U | ≤ 0.5 |
